Calls of active or inactive are those of the source. The rule behind the calls is not given here.
Columns and labels:
MRC5 = test: Cytotoxic activity against human MRC5 cells incubated for 72 hrs by resazurin dye based spectrophotometry; assay type: cell-based; details: MRC5, 72 h
In short: (§1)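 Mean ± standard error of three independent in vitro experiments. Reference drugs: miltefosine for L. donovani LV9, tested on axenic amastigotes and on amastigotes inside RAW 264.7 macrophages; paclitaxel for MRC-5, a human fetal lung fibroblast line.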

Leishmania donovani [1] = test: Antiparasitic activity against Leishmania donovani LV9 […] amastigotes infected in mouse RAW264.7 cells assessed induction of parasite cell morphological alteration at 6.25 uM incubated for 72 hrs by microscopy; assay type: functional, cell-based
In short: (§2)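 RAW 264.7 macrophages infected with L. donovani LV9 amastigotes were incubated with compound for 72 h, then examined under the microscope for morphological alteration of the infected cells.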

Plasmodium falciparum = test: Antiparasitic activity against chloroquine-resistant Plasmodium falciparum FcB1/Columbia infected in human erythrocytes assessed as reduction in [3H]-hypoxanthine incorporation incubated for 24 hrs assay by liquid scintillation spectrometry; assay type: functional, cell-based
In short: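 In vitro test of purified alkaloids against the FcB1 strain. Values are the mean ± standard error of three independent experiments.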

Leishmania donovani [2] = test: Antiparasitic activity against Leishmania donovani LV9 […] amastigotes infected in mouse RAW264.7 cells incubated for 48 hrs by Sybr Green I dye based assay; assay type: functional, cell-based; details: LV9, RAW264.7, 48 h; in short: as §1
Leishmania donovani [3] = test: Antiparasitic activity against Leishmania donovani LV9 axenic amastigotes incubated for 72 hrs by resazurin dye based assay; assay type: functional; details: LV9, 72 h; in short: as §1
Leishmania donovani [4] = test: Antiparasitic activity against Leishmania donovani LV9 […] amastigotes infected in mouse RAW264.7 cells assessed induction of parasite cell morphological alteration at 12.5 uM incubated for 72 hrs by microscopy; assay type: functional, cell-based; in short: as §2
Leishmania donovani [5] = test: Antiparasitic activity against Leishmania donovani LV9 […] amastigotes infected in mouse RAW264.7 cells assessed induction of parasite cell morphological alteration at 100 uM incubated for 72 hrs by microscopy; assay type: functional, cell-based; in short: as §2
Leishmania donovani [6] = test: Antiparasitic activity against Leishmania donovani LV9 […] amastigotes infected in mouse RAW264.7 cells assessed induction of parasite cell morphological alteration at 50 uM incubated for 72 hrs by microscopy; assay type: functional, cell-based; in short: as §2

With `C/C=C1\C[C@H]2[C@@H]([C@@H]3OC[C@H]4[C@H]5C[C@@H]6N(CC[C@@]67c6ccccc6N3[C@@H]47)C[C@H]5CC)[C@@H]3Cc4c([nH]c5ccccc45)[C@H]2N3C1` the IC50 (MRC5) was 0.022 µM, the Activity (Leishmania donovani [1]) was “Active” and the IC50 (Plasmodium falciparum) was 1.9 µM. The IC50 (Leishmania donovani [2]) was 4.5 µM and the IC50 (Leishmania donovani [3]) was 9.4 µM.

With `CCCCCCCCCCCCCCCCOP(=O)([O-])OCC[N+](C)(C)C` [MILTEFOSINE] the Activity (Leishmania donovani [4]) was “Active”, the IC50 (Leishmania donovani [2]) was 5.2 µM and the IC50 (Leishmania donovani [3]) was 1.4 µM.

With `CCC1=C(CC(=O)OC)[C@@](O)(c2nccc3c2[nH]c2ccccc23)OC1=O` the IC50 (MRC5) was greater than 50 µM, the Activity (Leishmania donovani [5]) was “inactive” and the IC50 (Plasmodium falciparum) was 74.2 µM. For the same compound, the IC50 (Leishmania donovani [2]) was 25.7 µM and the IC50 (Leishmania donovani [3]) was greater than 100 µM.

In the case of `CCC1=C(CC(=O)OC)[C@@](OC)(c2nccc3c2[nH]c2ccccc23)OC1=O`, the IC50 (MRC5) is reported as greater than 50 µM, the Activity (Leishmania donovani [5]) is reported as “inactive” and the IC50 (Plasmodium falciparum) is reported as 56 µM. The IC50 (Leishmania donovani [2]) was 59.6 µM and the IC50 (Leishmania donovani [3]) was greater than 100 µM.

In the case of `C/C=C1/C[n+]2ccc3c([nH]c4ccccc43)c2C[C@@H]1[C@@H](C(=O)OC)[C@@H]1OC[C@H]2[C@H]3C[C@@H]4N(CC[C@@]45c4ccccc4N1[C@@H]25)C[C@H]3CC`, the IC50 (MRC5) is reported as 3 µM, the Activity (Leishmania donovani [6]) is reported as “Active” and the IC50 (Plasmodium falciparum) is reported as 2.9 µM. It also gave an IC50 (Leishmania donovani [2]) of 57.8 µM and an IC50 (Leishmania donovani [3]) of 51.8 µM.

With `CC[C@@]12CCCN3C(=O)C=C(c4ccccc4NC(=O)CC1)[C@]32O` the IC50 (MRC5) was greater than 50 µM, the Activity (Leishmania donovani [5]) was “inactive” and the IC50 (Plasmodium falciparum) was greater than 100 µM. It also gave an IC50 (Leishmania donovani [2]) of 25 µM and an IC50 (Leishmania donovani [3]) greater than 100 µM.

`CC(=O)O[C@H]1C(=O)[C@@]2(C)[C@H]([C@H](OC(=O)c3ccccc3)[C@]3(O)C[C@H](OC(=O)[C@H](O)[C@@H](NC(=O)c4ccccc4)c4ccccc4)C(C)=C1C3(C)C)[C@]1(OC(C)=O)CO[C@@H]1C[C@@H]2O` [PACLITAXEL] showed an IC50 (MRC5) of 0.00052 µM.

Reference: ChEMBL document CHEMBL4043077, “Revisiting Previously Investigated Plants: A Molecular Networking-Based Study of Geissospermum laeve” (J Nat Prod, 2017)
